Reference: ChEMBL document CHEMBL1126033, “C-terminal modifications of nonpeptide renin inhibitors: improved oral bioavailability via modification of physicochemical properties” (J Med Chem, 1992)

Assays:
[1] = Bioavailability in monkey (dose 10 mg/kg i.d.); assay type: ADME, organism-based; conditions: primates, in vivo
In short: (§1)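 Male cynomolgus monkeys (3–5 kg) salt-depleted with furosemide 5 mg/kg po on days 7 and 1 plus a low-salt diet. Fasted, pentobarbital anesthesia. Intraduodenal dose of 10 mg/kg as HCl salt solution. Portal and systemic plasma drug levels measured by bioassay. Bioavailability = dose-normalized AUCid/AUCiv ×100 (trapezoidal integration; iv fit biexponential), mean ± SEM.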

[2] = Bioavailability in monkey (i.d. dosing); assay type: ADME, organism-based; conditions: in vivo; in short: as §1
[3] = Partition coefficient (logD7.4); conditions: octanol/water, pH 7.4
Mustela putorius furo [4] = assay: (§2) Average area under curve value dosed at 10 mg/kg, id in ferrets.; conditions: ferret, in vivo, other
[5] = (§3) Average peak plasma drug concentration after id dose of 10 mg/kg in ferrets(Plasma samples collected from portal blood).; assay type: ADME, organism-based, Mustela putorius furo; parameters: dose 10 mg/kg, route intraduodenal; conditions: ferret, read-out: Average peak Concn
In short: (§4)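 Fasted male Fitch ferrets (0.4–1.2 kg) under Inactin anesthesia (100–120 mg/kg ip), catheterized in carotid artery, jugular vein, portal vein and trachea. Single 10 mg/kg intraduodenal dose of HCl salt solution. 6 portal and 7 arterial samples taken over 180 min. Plasma drug measured by renin-inhibition bioassay with serial dilution and acetonitrile precipitation. AUC by trapezoidal integration; peak is the mean of each animal's maximum.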

[6] = Bioavailability in ferret; conditions: in vivo
Mustela putorius furo [7] = assay: Average area under curve value dosed at 0.3 mg/kg, iv in ferrets.; conditions: ferret, in vivo
[8] = Partition coefficient (logD6.5); conditions: octanol/water, pH 6.5
[9] = Average peak plasma drug concentration after iv dose of 0.3 mg/kg in ferrets.; conditions: ferret, plasma
Renin [10] = molecular target: T1, Renin (Homo sapiens, UniProt P00797); assay type: cell-free, Plasma
T1 sequence (P00797 whole entry): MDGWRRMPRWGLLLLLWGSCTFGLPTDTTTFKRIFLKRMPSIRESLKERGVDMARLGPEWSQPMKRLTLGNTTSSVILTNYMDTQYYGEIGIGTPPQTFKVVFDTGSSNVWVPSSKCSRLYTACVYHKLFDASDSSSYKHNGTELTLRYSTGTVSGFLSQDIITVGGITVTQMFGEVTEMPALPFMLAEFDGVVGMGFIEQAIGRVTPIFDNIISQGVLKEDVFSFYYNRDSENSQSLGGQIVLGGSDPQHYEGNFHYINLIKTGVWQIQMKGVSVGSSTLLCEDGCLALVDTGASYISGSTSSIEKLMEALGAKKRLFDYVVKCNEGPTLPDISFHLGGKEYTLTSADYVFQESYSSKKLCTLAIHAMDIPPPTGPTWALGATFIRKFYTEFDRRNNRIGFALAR

[11] = Average peak plasma drug concentration after id dose of 10 mg/kg in ferrets(Plasma samples collected from arterial blood).; conditions: ferret, plasma (from arterial blood)
Mustela putorius furo [12] = assay: as §2; assay type: ADME, organism-based; parameters: dose 10 mg/kg, route intraduodenal; conditions: ferret, in vivo, other; in short: as §4
[13] = as §3; conditions: ferret, plasma (from portal blood)
[14] = molecular target: Cathepsin D (Homo sapiens) (UniProt P07339); assay: Inhibitory activity against human cathepsin D at a concentration of 1 x 10e-5 M
Cathepsin D (Homo sapiens), sequence (P07339 65-162 limits assumed): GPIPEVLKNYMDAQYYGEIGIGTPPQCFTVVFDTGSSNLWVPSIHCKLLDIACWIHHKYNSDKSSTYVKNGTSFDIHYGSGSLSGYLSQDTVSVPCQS
Cathepsin D (Homo sapiens), sequence (P07339 169-412 limits assumed): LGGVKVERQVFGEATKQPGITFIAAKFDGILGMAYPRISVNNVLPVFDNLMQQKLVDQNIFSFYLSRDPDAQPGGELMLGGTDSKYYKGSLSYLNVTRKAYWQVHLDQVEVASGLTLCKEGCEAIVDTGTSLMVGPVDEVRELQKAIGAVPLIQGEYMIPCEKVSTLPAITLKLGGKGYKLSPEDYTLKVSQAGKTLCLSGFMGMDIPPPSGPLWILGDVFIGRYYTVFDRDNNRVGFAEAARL
In short: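 Human spleen cathepsin D, purified by hemoglobin affinity chromatography and assayed with hemoglobin substrate.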

Cathepsin D (Bos taurus) = molecular target: T2, Cathepsin D (Bos taurus) (UniProt P80209); assay: Inhibitory activity against bovine cathepsin D at a concentration of 1 x 10e-5 M
T2 sequence (whole entry): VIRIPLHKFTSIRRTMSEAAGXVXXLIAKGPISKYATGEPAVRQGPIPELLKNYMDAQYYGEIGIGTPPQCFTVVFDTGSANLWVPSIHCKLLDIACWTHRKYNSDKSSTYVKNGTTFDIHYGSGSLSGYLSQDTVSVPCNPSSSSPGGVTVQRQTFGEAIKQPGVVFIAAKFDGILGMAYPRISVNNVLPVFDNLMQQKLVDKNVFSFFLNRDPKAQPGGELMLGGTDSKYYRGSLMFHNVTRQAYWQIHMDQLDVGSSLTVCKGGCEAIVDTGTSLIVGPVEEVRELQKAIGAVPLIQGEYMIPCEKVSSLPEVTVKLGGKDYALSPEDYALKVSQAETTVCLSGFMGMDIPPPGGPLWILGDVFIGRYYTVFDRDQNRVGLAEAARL

[15] = Inhibitory activity against monkey plasma at pH 7.4; conditions: Cercopithecidae
Pepsin A (Sus scrofa) = Pepsin A (Sus scrofa) (UniProt P00791); assay: Inhibitory activity against porcine pepsin at a concentration of 1 x 10e-5 M
Pepsin A (Sus scrofa), sequence (P00791 60-385 limits assumed): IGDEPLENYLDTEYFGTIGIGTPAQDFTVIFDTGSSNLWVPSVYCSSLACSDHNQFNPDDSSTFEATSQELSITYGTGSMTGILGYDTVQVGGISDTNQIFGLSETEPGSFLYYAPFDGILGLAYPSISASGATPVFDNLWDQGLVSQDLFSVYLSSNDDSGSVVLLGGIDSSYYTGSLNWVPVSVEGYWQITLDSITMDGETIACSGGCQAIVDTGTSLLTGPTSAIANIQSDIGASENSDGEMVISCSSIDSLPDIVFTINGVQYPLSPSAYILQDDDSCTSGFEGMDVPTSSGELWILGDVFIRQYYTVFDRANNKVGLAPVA

Renin [16] = molecular target: T1, Renin; assay: In vitro activity against human renin (pH 6.0)
[17] = molecular target: T3, Gastricsin (Homo sapiens) (UniProt P20142); assay: Inhibitory activity against human Gastricsin at a concentration of 1 x 10e-5 M
T3 sequence (whole entry): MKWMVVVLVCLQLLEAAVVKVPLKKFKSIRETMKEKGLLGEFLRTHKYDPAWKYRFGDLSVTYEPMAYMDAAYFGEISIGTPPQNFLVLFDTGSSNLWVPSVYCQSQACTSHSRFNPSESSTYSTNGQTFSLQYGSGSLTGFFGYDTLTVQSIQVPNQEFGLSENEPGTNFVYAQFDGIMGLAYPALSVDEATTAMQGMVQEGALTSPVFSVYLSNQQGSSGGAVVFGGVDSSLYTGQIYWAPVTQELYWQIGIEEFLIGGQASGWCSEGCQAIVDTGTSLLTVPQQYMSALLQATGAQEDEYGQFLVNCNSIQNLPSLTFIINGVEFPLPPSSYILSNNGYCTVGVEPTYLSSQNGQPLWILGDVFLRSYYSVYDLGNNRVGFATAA

[18] = molecular target: T4, Cathepsin G (Homo sapiens) (UniProt P08311); assay: Inhibitory activity against human cathepsin G at a concentration of 1 x 10e-5 M
T4 sequence (whole entry): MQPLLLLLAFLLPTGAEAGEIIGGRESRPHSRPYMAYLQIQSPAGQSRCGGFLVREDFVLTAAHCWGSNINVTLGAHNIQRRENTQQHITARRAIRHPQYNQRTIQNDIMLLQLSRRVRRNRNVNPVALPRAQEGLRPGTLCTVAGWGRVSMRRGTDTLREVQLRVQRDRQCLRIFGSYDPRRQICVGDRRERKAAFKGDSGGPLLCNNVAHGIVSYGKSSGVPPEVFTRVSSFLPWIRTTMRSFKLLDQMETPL
In short: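 Human leukocyte cathepsin G, assayed with N-succinyl-Ala-Ala-Pro-Phe-4-nitroanilide substrate.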

Row | bioavailability [1] | logD [3] | bioavailability [6] | Average AUC (Mustela putorius furo [7]) | logD [8] | Cmax [9] | IC50 (Renin [10]) | Cmax [11] | Cmax [13] | Compound | other results
1 | 2.9% |  |  |  |  |  |  |  |  | CCCC[C@H](N[C@@H](Cc1ccccc1)C(=O)N1CCC(OCOC)CC1)C(=O)N[C@@H](CC1CCCCC1)[C@@H](O)[C@@H](O)CC(C)C | 
2 |  |  |  |  |  |  |  |  |  | COc1ccc(C[C@H](NC(=O)CC(C)(C)N)C(=O)N[C@@H](Cc2cnc[nH]2)C(=O)N[C@@H](CC2CCCCC2)[C@@H](O)[C@@H](O)CC(C)C)cc1 | bioavailability ([2]; cercopithecidae): 1.7%
3 |  | 4 | 25% | 24.6 µg·min/mL | 4 | 3390 ng/mL | 3 nM | 2790 ng/mL |  | CCCC[C@H](O[C@@H](Cc1ccccc1)C(=O)N1CCC(OCOC)CC1)C(=O)N[C@@H](CC1CCCCC1)[C@@H](O)C[C@H](C(=O)NCCCn1ccnc1)C(C)C | Average AUC (Mustela putorius furo [4]): 203 µg·min/mL; Cmax [5]: 2420 ng/mL
4 |  | 3.7 | 70% | 15.5 µg·min/mL | 3.6 | 920 ng/mL | 7.5 nM | 2840 ng/mL | 5010 ng/mL | CCCC[C@H](O[C@@H](Cc1ccccc1)C(=O)N1CCC(OCOC)CC1)C(=O)N[C@@H](CC1CCCCC1)[C@@H](O)C[C@H](NC(=O)OCCN1CCOCC1)C(C)C | Avg AUC, (Mustela putorius furo [12]): 363 µg/min/mL
5 | 2.5% | 4.8 |  |  | 4.8 |  |  |  |  | CCCC[C@H](O[C@@H](Cc1ccccc1)C(=O)N1CCC(OCOC)CC1)C(=O)N[C@@H](CC1CCCCC1)[C@@H](O)[C@@H](O)CC(C)C | 
6 |  | 4.3 | 28% | 35.3 µg·min/mL | 3.3 | 2110 ng/mL | 2.8 nM | 4830 ng/mL | 6010 ng/mL | CCCC[C@H](O[C@@H](Cc1ccccc1)C(=O)N1CCC(OCOC)CC1)C(=O)N[C@@H](CC1CCCCC1)[C@@H](O)C[C@H](C(=O)NCCCN1CCOCC1)C(C)C | inhibition [14]: 6%; Avg AUC, (Mustela putorius furo [12]): 391 µg/min/mL; inhibition (Cathepsin D (Bos taurus)): 3%; bioavailability ([2]; primates): 16%; IC50 [15]: 1.5 nM; inhibition (Pepsin A (Sus scrofa)): 13%; IC50 (Renin [16]): 2.4 nM; inhibition [17]: 11%; inhibition [18]: 0%
7 | 2.5% | 4.7 |  |  | 4.7 |  |  |  |  | CCCCNC(=O)[C@@H](C[C@H](O)[C@H](CC1CCCCC1)NC(=O)[C@H](CCCC)O[C@@H](Cc1ccccc1)C(=O)N1CCC(OCOC)CC1)C(C)C | 
8 |  | > 5 | 45% | 28.3 µg·min/mL | > 5 | 1320 ng/mL | 3.7 nM | 2770 ng/mL | 4350 ng/mL | CCCC[C@H](O[C@@H](Cc1ccccc1)C(=O)N1CCC(OCOC)CC1)C(=O)N[C@@H](CC1CCCCC1)[C@@H](O)C[C@H](C(=O)NCCN1CCOCC1)C(C)C | Average AUC (Mustela putorius furo [4]): 425 µg·min/mL; IC50 (Renin [16]): 1 nM
